Source: ChEMBL document CHEMBL1121870, “Potential radiosensitizing agents. 2. Synthesis and biological activity of derivatives of dinitroimidazole with oxiranes” (1981)
pEC50: −log10 of the molar value.

How the values were obtained:
Format in all cases: functional
Cricetinae gen. sp. = test: Concentration needed to achieve 50% kill of chinese hamster cells under oxygenated conditions on exposure for 2 hours; details: in Cricetulus griseus, read-out: ED50 (the source's name)
In short: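 V-79 Chinese hamster monolayers in MEM with 15% fetal calf serum; ~200 cells plated, attached 2 h, then exposed to a range of drug concentrations for 2 h at 37 °C in air. Drug medium was replaced with fresh medium and cells incubated 6 days at 37 °C in 95% air/5% CO2. Colony formation was scored and the concentration giving 50% kill determined.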

[1] = Radiosensitizing effectivity evaluated as its ability to sensitize hypoxic Chinese hamster cells (V-79) towards ionizing radiation at 0.5 mM
In short: (§1)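 Asynchronous V-79 monolayers in MEM with 15% fetal calf serum were exposed to drug at the maximum nontoxic level (1 mM or less). Cultures were made hypoxic by flushing with 95% N2/5% CO2 and irradiated at 400–3000 rad. Full survival curves were obtained, and the enhancement ratio was calculated as D0 of hypoxic controls divided by D0 of hypoxic drug-treated cells.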

[2] = Radiosensitizing effectivity evaluated as its ability to sensitize hypoxic Chinese hamster cells (V-79) towards ionizing radiation at 1 mM; in short: as §1
[3] = Radiosensitizing effectivity evaluated as its ability to sensitize hypoxic Chinese hamster cells (V-79) towards ionizing radiation at 0.1 mM; in short: as §1
[4] = Radiosensitizing effectivity evaluated as its ability to sensitize hypoxic Chinese hamster cells (V-79) towards ionizing radiation at 0.25 mM; in short: as §1

| SMILES | pEC50 (Cricetinae gen. sp.) | Enhancement ratio [1] | Enhancement ratio [2] | Enhancement ratio [3] | Enhancement ratio [4] |
| --- | --- | --- | --- | --- | --- |
| O=[N+]([O-])c1cnc2n1CC(CCl)O2 (centres undefined) | 3.21 | 1.1 | – | – | – |
| COCC1Cn2c([N+](=O)[O-])cnc2O1 (centres undefined) | 3.17 | – | 1 | – | – |
| COCC1Cn2cc([N+](=O)[O-])nc2O1 (centres undefined) | 2.82 | – | – | 1.1 | – |
| O=[N+]([O-])c1cn2c(n1)OC(CO)C2 (centres undefined) | 2.55 | – | 1 | – | – |
| CC1Cn2c([N+](=O)[O-])cnc2O1 (centres undefined) | 3.21 | 1.1 | – | – | – |
| CC1Cn2cc([N+](=O)[O-])nc2O1 (centres undefined) | 2.82 | – | – | 1.2 | – |
| COCC(O)Cn1cc([N+](=O)[O-])nc1[N+](=O)[O-] (centres undefined) | 2.66 | 2.1 | – | 1.8 | – |
| O=[N+]([O-])c1cn2c(n1)OC(CCl)C2 (centres undefined) | 2.89 | – | – | 1.1 | – |
| O=[N+]([O-])c1cnc2n1CCO2 | 3.00 | – | – | – | 1.6 |
